Data set [1] has as its system SARS-CoV-2. As to the kind of experiment: Antiviral activity against SARS CoV-2 (01/human/Jan2020/Thailand) infected in African green monkey Vero E6 cells for 2 hrs assessed as inhibition of viral replication measured after 48 hrs post infection by IFA assay. In kind it is functional, organism-based. Conditions: Severe acute respiratory syndrome coronavirus 2, (01/human/Jan2020/Thailand), Vero C1008.

Data set [2] concerns SARS-CoV-2. Kind of data set: Antiviral activity against SARS CoV-2 (01/human/Jan2020/Thailand) infected in human Calu-3 cells for 2 hrs assessed as inhibition of viral replication measured after 48 hrs post infection by IFA assay. Conditions: for IC50: Severe acute respiratory syndrome coronavirus 2, (01/human/Jan2020/Thailand). The class given is functional, organism-based.

The test system of data set [3] is SARS-CoV-2. As to the kind of experiment: Antiviral activity against SARS CoV-2 (01/human/Jan2020/Thailand) infected in human Calu-3 cells for 2 hrs assessed as inhibition of viral replication measured after 48 hrs post infection by plague assay. Conditions: Severe acute respiratory syndrome coronavirus 2, (01/human/Jan2020/Thailand). In kind it is functional, organism-based.

In data set [4] the test system is SARS-CoV-2. Kind of data set: Antiviral activity against SARS CoV-2 (01/human/Jan2020/Thailand) infected in African green monkey Vero E6 cells assessed as inhibition of viral replication pre-infected with cells for 2 hrs followed by compound addition and measured after 48 hrs post infection by plague assay. In kind it is functional, organism-based. Conditions: Severe acute respiratory syndrome coronavirus 2, (01/human/Jan2020/Thailand), Vero C1008.

Data set [5] concerns Caco-2. As to the kind of experiment: Cytotoxicity against human Caco-2 cells assessed as reduction in cell viability incubated for 48 hrs by MTT assay. The class given is functional. An outline of the steps: (§1)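 Cells plated at 5×10^4/well and exposed 48 h to 0–100 µM (or extract 0–100 µg/mL). MTT added at 0.5 mg/mL final for 4 h at 37 °C, formazan dissolved in DMSO, absorbance read at 570 nm. Data normalised to solvent control and CC50 fitted.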

The nature of data set [6]: Cytotoxicity against human imHC cells assessed as reduction in cell viability incubated for 48 hrs by MTT assay. The class given is toxicity, cell-based. Put shortly:
as §1

Data set [7] concerns HepG2. Kind of data set: Cytotoxicity against human HepG2 cells assessed as reduction in cell viability incubated for 48 hrs by MTT assay. The class given is functional. Put shortly: as §1
Data set [8] can be described thus: Selectivity index, ratio of CC50 for human HepG2 to IC50 for SARS CoV-2 (01/human/Jan2020/Thailand) infected in African green monkey Vero E6 cells. Conditions: read-out: Ratio CC50/IC50. In kind it is toxicity.
Data set [9] deals with SH-SY5Y. Kind of data set: Cytotoxicity against human SH-SY5Y cells assessed as reduction in cell viability incubated for 48 hrs by MTT assay. The class given is functional. Put shortly:
as §1
Background: Tetrazolium dyes change colour on reduction, which living cells bring about.

Data set [10] can be described thus: Selectivity index, ratio of CC50 for human SH-SY5Y to IC50 for SARS CoV-2 (01/human/Jan2020/Thailand) infected in African green monkey Vero E6 cells. The class given is toxicity. Conditions: read-out: Ratio CC50/IC50.
Data set [11] concerns SARS-CoV-2. Kind of data set: Antiviral activity against SARS CoV-2 (01/human/Jan2020/Thailand) infected in African green monkey Vero E6 cells for assessed as inhibition of viral replication preincubated for 1 hr followed by viral adsorption for 2 hrs and measured after 48 hrs by hoechst staining based analysis. The class given is functional, organism-based. Conditions: Severe acute respiratory syndrome coronavirus 2, (01/human/Jan2020/Thailand), Vero C1008.

The nature of data set [12]: Selectivity index, ratio of CC50 for human HK-2 to IC50 for SARS CoV-2 (01/human/Jan2020/Thailand) infected in African green monkey Vero E6 cells. The class given is toxicity. Conditions: HK-2 cells, read-out: Ratio CC50/IC50.
In data set [13] the test system is SARS-CoV-2. Kind of data set: Antiviral activity against SARS CoV-2 (01/human/Jan2020/Thailand) infected in human Calu-3 cells for 2 hrs assessed as reduction in extracellular viral RNA measured after 48 hrs post infection by qRT-PCR analysis. The class given is functional, organism-based. Conditions: Severe acute respiratory syndrome coronavirus 2, dose 0.1-100 µg/ml, DDE = dose-dependent effect.

The test system of data set [14] is Calu-3. Kind of data set: Cytotoxicity against human Calu-3 cells assessed as reduction in cell viability incubated for 48 hrs by MTT assay. In kind it is functional. An outline of the steps: as §1
Data set [15] in a line: Selectivity index, ratio of CC50 for human Calu-3 to IC50 for SARS CoV-2 (01/human/Jan2020/Thailand) infected in African green monkey Vero E6 cells. In kind it is toxicity. Conditions: Calu-3 cells, read-out: Ratio CC50/IC50.
Data set [16] addresses Replicase polyprotein 1ab (Severe acute respiratory syndrome coronavirus 2, UniProt P0DTD1). As to the kind of experiment: Inhibition of C-terminal His 6 tagged SARS CoV-2 main protease transfected in Escherichia coli BL21 (DE3). Also on record: species or system Severe acute respiratory syndrome-related coronavirus.
For data set [17], the system named is HK-2. As to the kind of experiment: Cytotoxicity against human HK-2 cells assessed as reduction in cell viability incubated for 48 hrs by MTT assay. In kind it is toxicity, cell-based. Conditions: hk-2, 48 h. An outline of the steps: as §1
Data set [18] in a line: Selectivity index, ratio of CC50 for human imHC to IC50 for SARS CoV-2 (01/human/Jan2020/Thailand) infected in African green monkey Vero E6 cells. In kind it is toxicity. Conditions: read-out: Ratio CC50/IC50.
Data set [19] is described as follows: Selectivity index, ratio of CC50 for human Caco-2 to IC50 for SARS CoV-2 (01/human/Jan2020/Thailand) infected in African green monkey Vero E6 cells. Conditions: Caco-2 cells, read-out: Ratio CC50/IC50. In kind it is toxicity.

Structures are written as SMILES.

The term IC50 denotes the concentration needed to halve the response being measured. As to `CCC(CC)COC(=O)[C@H](C)N[P@](=O)(OC[C@H]1O[C@@](C#N)(c2ccc3c(N)ncnn23)[C@H](O)[C@@H]1O)Oc1ccccc1` [REMDESIVIR], the IC50 in data set [1] was found to be 2.71 µM; in data set [2], 0.043 µM; in data set [3], 0.086 µM; in data set [4], 2.65 µM.
Turning to `C=C1CC[C@@H]2[C@](C)(CO)[C@H](O)CC[C@@]2(C)[C@@H]1C/C=C1/C(=O)OC[C@H]1O` [ANDROGRAPHOLIDE], the Activity in [5] was 52.3 µM; in data set [6] it was 44.55 µM; in [7], 81.52 µM; in [9], 13.19 µM; in data set [13], “Dde”; in [14], 58.03 µM. Moreover, the Activity is 34.11 µM in [17] and “Dde” in data set [2] (Severe acute respiratory syndrome coronavirus 2, dose 0.1-100 µg/ml, DDE = dose-dependent effect). Moreover, the selectivity ratio in data set [8] was 2400; in data set [10], 388; in data set [12], 1000; in data set [15], 1710; in data set [18], 1310; in [19], 1540. The IC50 in [1] is 6.58 µM; in data set [11], 19 µM; in data set [16], 15 µM; in data set [2], 1.68 µM; in data set [3], 0.034 µM; in data set [4] it was 0.28 µM.
As to `CCN(CCO)CCCC(C)Nc1ccnc2cc(Cl)ccc12` (stereo unspecified) [HYDROXYCHLOROQUINE], the IC50 in data set [2] is greater than 50 µM.
Same read-out and setting: to `O=C(Nc1ccc([N+](=O)[O-])cc1Cl)c1cc(Cl)ccc1O` [NICLOSAMIDE] belongs 0.9 µM.
